One data set concerns HCT-116. Put plainly: Cytotoxicity against human HCT116 cells after 72 hrs by SRB assay. In kind it is functional, cell-based. The following applies: for pIC50: Homo sapiens, HCT-116, 72 h, read-out: IC50; for IC50: hct-116. The method, boiled down: (§1)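 Cells cultured in DMEM with 10% FBS, 1% non-essential amino acids, penicillin/streptomycin, 37 °C, 5% CO2. 2000–3000 cells per well seeded, grown 24 h, then exposed 72 h to compound (DMSO) at 40, 20, 10, 5, 2.5 μM. TCA fixation, 0.4% SRB stain, unbound dye washed off with 1% acetic acid, bound dye dissolved in 10 mM Tris base, absorbance 515 nm. IC50 against DMSO controls, triplicate.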
For orientation: In SRB staining, fixed cells bind dye roughly in proportion to their protein.

Another data set relates to MCF7. Put plainly: Cytotoxicity against human MCF7 cells after 72 hrs by SRB assay. Format: functional, cell-based. Conditions: for pIC50: Homo sapiens, MCF7, 72 h, read-out: IC50; for IC50: mcf7; call rule not given here. In outline:
as §1

The target in data set [1] is T1, COX1 (Prostaglandin G/H synthase 1) (Ovis aries, UniProt P05979).
T1 sequence (P05979 whole entry): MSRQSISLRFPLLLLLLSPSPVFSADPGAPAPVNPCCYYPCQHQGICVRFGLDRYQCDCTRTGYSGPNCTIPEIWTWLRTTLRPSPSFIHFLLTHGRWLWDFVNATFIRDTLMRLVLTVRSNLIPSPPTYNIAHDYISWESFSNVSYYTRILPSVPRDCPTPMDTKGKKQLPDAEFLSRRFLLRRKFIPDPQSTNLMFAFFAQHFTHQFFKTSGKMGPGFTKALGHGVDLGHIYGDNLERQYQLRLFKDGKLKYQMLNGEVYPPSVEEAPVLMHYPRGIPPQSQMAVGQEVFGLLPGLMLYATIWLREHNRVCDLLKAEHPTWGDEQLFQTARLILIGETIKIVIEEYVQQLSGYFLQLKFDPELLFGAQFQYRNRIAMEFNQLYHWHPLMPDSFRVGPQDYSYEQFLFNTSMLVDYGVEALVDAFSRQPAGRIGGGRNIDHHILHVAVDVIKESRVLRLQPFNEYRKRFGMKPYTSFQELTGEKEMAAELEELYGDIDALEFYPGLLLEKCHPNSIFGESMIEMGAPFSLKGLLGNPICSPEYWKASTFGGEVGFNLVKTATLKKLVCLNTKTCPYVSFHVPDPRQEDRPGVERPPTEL
The data set is described as follows: Inhibition of sheep COX1 at 10 uM assessed as reduction in PGE2 formation using arachidonic acid as substrate by enzyme immunoassay relative to control. The following applies: probe arachidonic acid. The method, boiled down:
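Recombinant ovine COX-1, test agent at 10 μM, arachidonic acid as substrate. PGE2 formed is measured by competitive EIA (PGE2–acetylcholinesterase tracer, monoclonal anti-PGE2, Ellman's reagent, absorbance 412 nm) and quantified from an 8-point PGE2 standard curve. Result given as % inhibition of enzyme activity.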

In a further data set the test system is Huh-7. The data set is described as follows: Cytotoxicity against human HuH7 cells after 72 hrs by SRB assay. Format: functional, cell-based. The following applies: for pIC50: Homo sapiens, Huh-7, 72 h, read-out: IC50; for IC50: huh-7. In outline:
as §1

Data set [2] has as its system Platelet. The data set is described as follows: Antiplatelet activity in human platelet rich plasma assessed as inhibition of collagen-induced platelet aggregation at 100 uM preincubated for 5 mins followed by arachidonic acid addition measured for 3 mins by aggregometric analysis relative to control. Format: functional. In outline: (§2)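 Citrated venous blood (3.2% citrate, 1:9) from healthy donors free of antiplatelet drugs for 10 days; PRP from 800 rpm 10 min spin, PPP from 1500 rpm 10 min; count set to 3.8 × 10^5 platelets […]. PRP stirred at 1100 rpm, 37 °C; compound in DMSO (1% carrier) 5 min before agonist (AA final 700 μM; collagen 5 μg ml−1). Turbidimetric read, triplicate; % inhibition versus DMSO-treated maximum aggregation.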

Data set [3] concerns Platelet. The data set is described as follows: Antiplatelet activity in human platelet rich plasma assessed as inhibition of arachidonic acid-induced platelet aggregation at 100 uM preincubated for 5 mins followed by arachidonic acid addition measured for 3 mins by aggregometric analysis relative to control. Format: functional. In outline: as §2
Data set [4] deals with Platelet. The data set is described as follows: Antiplatelet activity in human platelet rich plasma assessed as inhibition of arachidonic acid-induced platelet aggregation preincubated for 5 mins followed by arachidonic acid addition measured for 3 mins by aggregometric analysis. Format: functional, cell-based.

SMILES strings stand for the structures. pIC50: −log10 of the molar value.

What is called pIC50 is −log10 of the IC50, conventionally taken in molar units. What is called inhibition is the share of the control response that was lost under treatment.

On to `O=C(/C=C/c1cn(-c2ccccc2)nc1-c1ccncc1)NCCc1ccncc1`, for which the pIC50 with HCT-116 is 5.15; with MCF7 it was 4.96; with Huh-7, 5.19. Besides, in data set [1], the inhibition at 10 µM turned out to be 26.6%. In addition, the inhibition at 100 µM in the data set on Platelet [2] was found to be 74.6%; with Platelet [3], 71.4%.

`Cc1nccn1CCNC(=O)/C=C/c1cn(-c2ccccc2)nc1-c1cccnc1`: the pIC50 was 4.70 with HCT-116, 4.66 in the data set on MCF7 and 4.59 in the data set on Huh-7. Besides, the inhibition at 10 µM in data set [1] came to 2.46%. Further, the inhibition at 100 µM in the data set with Platelet [2] was determined as 15.5%; in the data set on Platelet [3] it was 0%.

As to `O=C(/C=C/c1cn(-c2ccccc2)nc1-c1cccnc1)NCc1cccnc1`, the results for the pIC50 in the data set with HCT-116, in the data set on MCF7 and in the data set with Huh-7 were 4.67, 4.51 and 4.68, respectively. Also, the inhibition at 10 µM in data set [1] was 5.56%. Further, the inhibition at 100 µM in the data set with Platelet [2] came out at 63.3%; in the data set on Platelet [3], 1.26%.

As to `Cc1nccn1CCCNC(=O)/C=C/c1cn(-c2ccc(S(C)(=O)=O)cc2)nc1-c1cccnc1`, the IC50 entry in the data set with HCT-116, in the data set on MCF7 and in the data set with Huh-7 was “Not Active” each time. Also, the inhibition at 10 µM in data set [1] stood at 36.8%. Besides, the inhibition at 100 µM in the data set on Platelet [2] worked out at 11.1%; in the data set with Platelet [3] it was 19.5%.

For `O=C(/C=C/c1cn(-c2ccccc2)nc1-c1ccncc1)NCc1ccncc1`, the pIC50 was 4.70 with HCT-116 and 4.49 in the data set on Huh-7. For the same compound, the IC50 entry in the data set on MCF7 is recorded as “Not Active”. Further, in data set [1], the inhibition at 10 µM came out at 5.82%. In addition, the inhibition at 100 µM amounted to 50.1% with Platelet [2] and 4.96% in the data set on Platelet [3].

Regarding `CS(=O)(=O)c1ccc(-n2cc(/C=C/C(=O)NCc3ccccn3)c(-c3cccnc3)n2)cc1`, the pIC50 in the data set on HCT-116 is 4.57; in the data set with Huh-7, 4.61. In addition, the IC50 result in the data set on MCF7 was “Not Active”. The inhibition at 10 µM in data set [1] was 10.7%. The figures for the inhibition at 100 µM with Platelet [2] and with Platelet [3] were 59.8% and 8.92%, respectively.

As to `O=C(/C=C/c1cn(-c2ccccc2)nc1-c1cccnc1)NCCc1ccncc1`, the pIC50 was 4.57 with HCT-116 and 4.84 in the data set with Huh-7. Further, the IC50 result in the data set with MCF7 is “Not Active”. Further, in data set [1], the inhibition at 10 µM was determined as 10.2%. The inhibition at 100 µM amounted to 75.9% in the data set on Platelet [2] and 11.3% in the data set on Platelet [3].

In the case of `Cc1nccn1CCNC(=O)/C=C/c1cn(-c2ccccc2)nc1-c1ccncc1`, the results for the pIC50 with HCT-116 and in the data set with Huh-7 were 4.90 and 4.68, respectively. Further, the IC50 entry in the data set on MCF7 is “Not Active”. In addition, the inhibition at 10 µM in data set [1] stood at 16.9%. Moreover, the inhibition at 100 µM in the data set on Platelet [2] turned out to be 35%; in the data set with Platelet [3] it was 2.54%.

Turning to `O=C(/C=C/c1cn(-c2ccccc2)nc1-c1cccnc1)NCCc1cccnc1`, the pIC50 with HCT-116 is 4.77; in the data set with MCF7, 4.51; in the data set on Huh-7, 5.09. Moreover, the inhibition at 10 µM in data set [1] turned out to be 0.45%. The results for the inhibition at 100 µM with Platelet [2] and in the data set with Platelet [3] were 76.6% and 0%, respectively.

Turning to `O=C(/C=C/c1cn(-c2ccccc2)nc1-c1cccnc1)NCc1ccccn1`, the pIC50 in the data set with HCT-116 is 4.61; with MCF7, 4.56; in the data set with Huh-7 it was 4.73. In addition, in data set [1], the inhibition at 10 µM came out at 11.3%. For the same compound, the inhibition at 100 µM in the data set with Platelet [2] was found to be 56.5%; with Platelet [3], 0%.

On to `O=C(/C=C/c1cn(-c2ccccc2)nc1-c1cccnc1)NCCCn1ccnc1`, for which the pIC50 is 4.75 in the data set on HCT-116, 4.81 in the data set with MCF7 and 4.84 with Huh-7. For the same compound, the inhibition at 10 µM in data set [1] was determined as 0.12%. Besides, the inhibition at 100 µM is 86.5% in the data set with Platelet [2] and 16.1% in the data set with Platelet [3].

For the compound `CS(=O)(=O)c1ccc(-n2cc(/C=C/C(=O)NCc3ccncc3)c(-c3cccnc3)n2)cc1`, the pIC50 with HCT-116 is 4.50. Further, the IC50 entry with MCF7 and in the data set on Huh-7 was “Not Active” throughout. Besides, the inhibition at 10 µM in data set [1] was 12.5%. The inhibition at 100 µM is 40.9% in the data set on Platelet [2] and 6.2% in the data set with Platelet [3].

For the compound `O=C(/C=C/c1cn(-c2ccccc2)nc1-c1cccnc1)NCc1ccncc1`, the IC50 result in the data set with HCT-116 and in the data set with MCF7 was “Not Active” throughout. The inhibition at 10 µM in data set [1] worked out at 11.6%. The pIC50 in the data set on Huh-7 is 4.61. For the same compound, the inhibition at 100 µM in the data set on Platelet [2] was 36.6%; in the data set with Platelet [3], 4.54%.

For the compound `Cc1nccn1CCCNC(=O)/C=C/c1cn(-c2ccccc2)nc1-c1ccncc1`, the values for the pIC50 in the data set on HCT-116 and in the data set with Huh-7 were 4.97 and 4.68, respectively. The IC50 result in the data set with MCF7 is given as “Not Active”. For the same compound, in data set [1], the inhibition at 10 µM came out at 5.41%. Besides, the results for the inhibition at 100 µM with Platelet [2] and with Platelet [3] were 41.3% and 7.91%, respectively.

As for `CS(=O)(=O)c1ccc(-n2cc(/C=C/C(=O)NCCc3cccnc3)c(-c3cccnc3)n2)cc1`, the IC50 entry in the data set on HCT-116, with MCF7 and in the data set on Huh-7 was “Not Active” each time. Moreover, the inhibition at 10 µM in data set [1] was 1.31%. Also, the inhibition at 100 µM in the data set on Platelet [2] turned out to be 70.3%; with Platelet [3] it was 14.6%.

With `Cc1nccn1CCNC(=O)/C=C/c1cn(-c2ccc(S(C)(=O)=O)cc2)nc1-c1cccnc1`, the IC50 entry with HCT-116, in the data set with MCF7 and with Huh-7 was “Not Active” each time. In data set [1], the inhibition at 10 µM was determined as 29.6%. In addition, the inhibition at 100 µM with Platelet [2] is 8.6%; in the data set on Platelet [3], 14.3%.

As to `O=C(/C=C/c1cn(-c2ccccc2)nc1-c1cccnc1)NCCc1ccccn1`, the figures for the pIC50 in the data set with HCT-116, in the data set on MCF7 and in the data set on Huh-7 were 4.85, 4.60 and 4.72, respectively. Besides, in data set [1], the inhibition at 10 µM was 3.21%. Moreover, the inhibition at 100 µM came to 21.9% with Platelet [2] and 3.68% in the data set with Platelet [3].

`O=C(/C=C/c1cn(-c2ccccc2)nc1-c1ccncc1)NCc1cccnc1`: in the data set with HCT-116, the pIC50 was 4.84. Further, the IC50 entry with MCF7 and in the data set on Huh-7 was “Not Active” in each case. Further, the inhibition at 10 µM in data set [1] was found to be 13.7%. Further, the values for the inhibition at 100 µM with Platelet [2] and in the data set on Platelet [3] were 63.4% and 43.3%, respectively.

With `Cc1nccn1CCCNC(=O)/C=C/c1cn(-c2ccccc2)nc1-c1cccnc1`, the values for the negative-log IC50 (pIC50) with HCT-116, in the data set on MCF7 and in the data set with Huh-7 were 4.67, 4.60 and 4.87, respectively. Besides, the inhibition at 10 µM in data set [1] was 0.32%. Besides, the figures for the inhibition at 100 µM in the data set with Platelet [2] and with Platelet [3] were 60.3% and 1.24%, respectively.

As for `CS(=O)(=O)c1ccc(-n2cc(/C=C/C(=O)NCCCn3ccnc3)c(-c3cccnc3)n2)cc1`, the IC50 result in the data set with HCT-116, in the data set on MCF7 and in the data set on Huh-7 was “Not Active” in each case. Further, in data set [1], the inhibition at 10 µM turned out to be 40.5%. Moreover, the inhibition at 100 µM with Platelet [2] is 52.6%; in the data set with Platelet [3], 82.4%.

Regarding `CC(=O)Oc1ccccc1C(=O)O` [ASPIRIN], in the data set on Platelet [4], the pIC50 was 5.11. Further, the inhibition at 100 µM in the data set with Platelet [2] and in the data set on Platelet [3] was 100% throughout.

On to `O=c1[nH]cc(F)c(=O)[nH]1` [FLUOROURACIL], for which, in the data set with MCF7, the pIC50 was 5.85.

`COc1ccc2c(c1)c(CC(=O)O)c(C)n2C(=O)c1ccc(Cl)cc1` [INDOMETHACIN]: the inhibition at 10 µM in data set [1] came to 69.5%.

Values taken from ChEMBL document CHEMBL4257497, “Design, synthesis and biological evaluation of novel 1,3-diarylpyrazoles as cyclooxygenase inhibitors, antiplatelet and anticancer agents” (Medchemcomm, 2018).
